Experimental data taken from ChEMBL document CHEMBL1165941, “Design and synthesis of 2,4-disubstituted polyhydroquinolines as prospective antihyperglycemic and lipid modulating agents” (Bioorg Med Chem, 2010).
pIC50: −log10 of the molar value. Calls of active or inactive are those of the source. The rule behind the calls is not given here.

Tests used:
[1] = tested on: Rattus norvegicus; test: Antihyperglycemic activity in Sprague-Dawley albino rat streptozotocin-induced beta-cell damaged diabetic model assessed as decrease of blood glucose level at 100 mg/kg, po administered 30 mins before glucose challenge measured after 24 hrs by glucometer; type: functional; design: scale not given: the % may be the effect or the level left
Summary of the method: (§1)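 Rats were made diabetic with streptozotocin 60 mg/kg ip in 100 mM citrate pH 4.5 after an overnight fast. Animals with glucose 144–270 mg/dl at 48 h were used, 5–6 per group. Compounds were given 100 mg/kg orally in 1.0% gum acacia. Sucrose 2.5 g/kg followed 30 min later. Glucose was read by glucostrips up to 300 min and at 24 h. Non-responders were excluded. Percent activity came from AUC versus control.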

[2] = species: Mus musculus; test: Antihyperglycemic activity in C57BL/KsBom-db db/db mouse assessed as decrease in blood glucose AUC level measured on day 10 by oral glucose tolerance test (reference value: 32480 +/- 5098 %); type: functional; design: scale not given: the % may be the effect or the level left
[3] = target: T1, Tyrosine-protein phosphatase non-receptor type 1 (Homo sapiens) (UniProt P18031); test: Inhibition of PTP1B assessed as p-nitrophenolate ion production at 100 uM pretreated for 10 mins measured after 30 mins
T1 sequence (whole entry): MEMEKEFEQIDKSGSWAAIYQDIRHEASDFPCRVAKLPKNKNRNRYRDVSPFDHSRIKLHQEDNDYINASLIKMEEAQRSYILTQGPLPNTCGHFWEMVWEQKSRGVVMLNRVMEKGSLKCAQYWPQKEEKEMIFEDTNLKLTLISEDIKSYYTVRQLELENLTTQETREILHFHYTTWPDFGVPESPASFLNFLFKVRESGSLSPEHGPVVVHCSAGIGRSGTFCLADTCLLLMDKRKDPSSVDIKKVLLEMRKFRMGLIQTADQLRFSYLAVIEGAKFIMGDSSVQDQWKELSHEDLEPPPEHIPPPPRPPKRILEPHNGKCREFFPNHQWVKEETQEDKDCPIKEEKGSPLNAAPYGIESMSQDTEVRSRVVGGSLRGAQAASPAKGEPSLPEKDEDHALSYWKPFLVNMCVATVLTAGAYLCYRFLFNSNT
Summary of the method: (§2)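 PTP1B was preincubated 10 min with compound, with and without 0.01% Triton X-100. Substrate was 10 mM pNPP in 50 mM HEPES pH 7.0 with 1 mM DTT and 2 mM EDTA. After 30 min at 37 °C the reaction was stopped with 0.1 N NaOH and A410 was read. Product was calculated with ε 1.78×10⁴ M⁻¹cm⁻¹. Sodium orthovanadate served as standard. IC50 came from dose–response curves.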

[4] = tested on: Rattus norvegicus; test: Antidyslipidemic activity in Charles Foster rat assessed as reduction of Triton WR-1339-induced increase of blood triglyceride level at 100 mg/kg, po after 18 hrs; type: functional; design: scale not given: the % may be the effect or the level left
Summary of the method: (§3)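 Hyperlipidemia induced by Triton WR-1339, 400 mg/kg ip, in adult male Charles Foster rats (200–225 g), five per group. Compounds were macerated in 0.2% w/v gum acacia, suspended in water and given 100 mg/kg po together with triton. Plasma was obtained by centrifugation at 2500g, 4 °C, 10 min and diluted 1:3 in saline. TC, PL and TG were measured by enzymatic methods.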

[5] = target: T2, Tyrosine-protein phosphatase non-receptor type 1 (Homo sapiens, UniProt P18031); test: Inhibition of PTP1B assessed as p-nitrophenolate ion production pretreated for 10 mins measured after 30 mins; summary of the method: as §2
T2 sequence (P18031 whole entry): T1 sequence (whole entry)

[6] = tested on: Rattus norvegicus; test: Antidyslipidemic activity in Charles Foster rat assessed as reduction of Triton WR-1339-induced increase of blood total cholesterol level at 100 mg/kg, po after 18 hrs; type: functional; design: scale not given: the % may be the effect or the level left; summary of the method: as §3
[7] = target: T3, Glucose-6-phosphatase catalytic subunit 1 (Homo sapiens) (UniProt P35575); test: Inhibition of glucose-6-phosphatase assessed as inositol phosphate release at 100 uM after 30 mins; settings: in the assay text read “inorganic phosphate” for “inositol phosphate”
T3 sequence (whole entry): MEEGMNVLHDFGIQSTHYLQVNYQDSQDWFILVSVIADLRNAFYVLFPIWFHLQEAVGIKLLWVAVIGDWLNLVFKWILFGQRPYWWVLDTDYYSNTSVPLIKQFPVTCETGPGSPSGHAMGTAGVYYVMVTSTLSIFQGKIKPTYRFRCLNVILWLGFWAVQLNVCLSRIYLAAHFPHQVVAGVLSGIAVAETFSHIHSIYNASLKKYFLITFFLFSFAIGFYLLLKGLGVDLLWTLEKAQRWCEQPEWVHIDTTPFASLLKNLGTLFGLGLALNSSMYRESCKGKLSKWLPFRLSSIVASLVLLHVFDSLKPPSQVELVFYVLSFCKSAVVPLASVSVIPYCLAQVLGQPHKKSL
Summary of the method: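 Glucose-6-phosphatase was assayed in 0.3 M citrate pH 6.0 with 28 mM EDTA, 14 mM NaF, 200 mM glucose-6-phosphate and enzyme protein. After 30 min at 37 °C the reaction was stopped with 10% TCA. Activity was expressed as µmol Pi released per min per mg protein.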

[8] = tested on: Rattus norvegicus; test: Antihyperglycemic activity in Charles Foster-Wistar albino rat sucrose loaded model assessed as decrease of blood glucose level at 100 mg/kg, po administered 30 mins before glucose challenge measured up to 120 mins by glucometer; type: functional; design: scale not given: the % may be the effect or the level left; settings: in the assay text read “Sprague-Dawley” for “Charles Foster-Wistar”
Summary of the method: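 Sprague–Dawley male rats with blood glucose 60–80 mg/dl, 5–6 per group, received 100 mg/kg orally as a suspension in 1.0% gum acacia; controls received vehicle. Sucrose 10.0 g/kg was given orally 30 min later. Glucose was read by glucometer at 30, 60, 90 and 120 min. Food was withheld. Percent activity came from AUC versus control.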

[9] = Inhibition of glycogen phosphorylase assessed as […] phosphate release at 100 uM after 30 mins
Summary of the method: (§4)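 Glycogen phosphorylase was incubated with glycogen, glucose-1-phosphate, NaF and 5′-AMP for 30 min at 37 °C. The reaction was stopped with 10% TCA and 0.1 M sodium acetate. Samples were held overnight at 4 °C, then released Pi was measured.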

[10] = tested on: Rattus norvegicus; test: Antihyperglycemic activity in Sprague-Dawley albino rat streptozotocin-induced beta-cell damaged diabetic model assessed as decrease of blood glucose level at 100 mg/kg, po administered 30 mins before glucose challenge measured after 5 hrs by glucometer; type: functional; design: scale not given: the % may be the effect or the level left; summary of the method: as §1
[11] = Inhibition of alpha-glucosidase at 100 uM after 3 mins
Summary of the method: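 α-Glucosidase (0.1 mg/mL, purified) was assayed in 67 mM sodium phosphate pH 6.8 with 1.0 mg/mL glutathione. The reaction was started with 3.0 mg/mL pNPG and followed at 405 nm every 30 s for 3 min.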

[12] = tested on: Rattus norvegicus; test: Antihyperglycemic activity in po dosed Sprague-Dawley albino rat streptozotocin-induced beta-cell damaged diabetic model assessed as decrease of blood glucose level […] measured after 24 hrs by glucometer; type: functional
[13] = target: Dipeptidyl peptidase 4 (Homo sapiens) (UniProt P27487); test: Inhibition of DPP4 at 100 uM after 15 mins by spectrofluorimeter
Chain of Dipeptidyl peptidase 4 (Homo sapiens) (P27487 whole entry, looked up): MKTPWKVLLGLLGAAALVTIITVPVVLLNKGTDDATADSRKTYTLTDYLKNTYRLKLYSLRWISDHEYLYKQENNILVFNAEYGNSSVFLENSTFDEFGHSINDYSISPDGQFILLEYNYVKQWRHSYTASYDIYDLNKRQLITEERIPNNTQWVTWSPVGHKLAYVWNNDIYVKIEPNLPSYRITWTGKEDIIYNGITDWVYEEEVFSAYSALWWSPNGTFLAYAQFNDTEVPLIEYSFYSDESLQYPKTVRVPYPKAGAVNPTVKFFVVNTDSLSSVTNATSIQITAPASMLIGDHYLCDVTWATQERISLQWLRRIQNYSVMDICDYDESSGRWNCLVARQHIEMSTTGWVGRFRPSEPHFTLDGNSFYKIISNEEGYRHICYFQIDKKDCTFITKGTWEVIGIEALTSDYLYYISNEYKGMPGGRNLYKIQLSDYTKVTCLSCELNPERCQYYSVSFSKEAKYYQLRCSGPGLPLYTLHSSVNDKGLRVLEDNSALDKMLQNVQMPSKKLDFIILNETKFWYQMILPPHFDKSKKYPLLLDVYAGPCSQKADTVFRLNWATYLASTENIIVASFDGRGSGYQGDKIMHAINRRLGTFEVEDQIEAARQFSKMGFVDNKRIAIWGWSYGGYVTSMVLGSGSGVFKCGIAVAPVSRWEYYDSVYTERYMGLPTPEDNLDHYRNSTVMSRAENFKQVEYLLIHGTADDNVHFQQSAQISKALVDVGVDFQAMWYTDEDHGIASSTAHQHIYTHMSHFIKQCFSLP
Summary of the method: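 DPP-IV activity was measured at 37 °C as Gly-Pro-AMC (30 µM) cleavage in Tris–HCl pH 7.4 with test compound. Fluorescence was read at excitation 355 nm and emission 460 nm. The initial rate was taken over the first 15 min.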

[14] = tested on: Rattus norvegicus; test: Antidyslipidemic activity in Charles Foster rat assessed as reduction of Triton WR-1339-induced increase of blood phospholipid level at 100 mg/kg, po after 18 hrs; type: functional; design: scale not given: the % may be the effect or the level left; summary of the method: as §3
[15] = species: Mus musculus; test: Antihyperglycemic activity in C57BL/KsBom-db db/db mouse assessed as decrease in blood glucose AUC level measured on day 5 by oral glucose tolerance test (reference value: 30730 +/- 3687 %); type: functional; design: scale not given: the % may be the effect or the level left
[16] = Inhibition of glycogen phosphorylase assessed as inositol phosphate release after 30 mins; summary of the method: as §4

inhibition [3]	pIC50 [5]	inhibition [7]	inhibition [9]	inhibition [11]	inhibition [13]	pIC50 [16]	Compound	Activity [1]	Activity [2]	Activity [4]	Activity [6]	Activity [8]	Activity [10]	ED50 [12]	Activity [14]	Activity [15]
88.2%	5.54	7.38%	14.6%	inactive	inactive		CC1(C)CC(=O)C2=C(C1)NC(c1ccccc1)=CC2c1ccc(F)cc1 (stereo not given)	32.3%	-32.6%	-26.34%	-22.45%	41.3%	29.9%	47.3 mg/kg	-18.83%	-13.2%
35.4%		inactive	78.3%	11.2%	5.7%	5.23	COc1ccc(C2C=C(C(=O)O)NC3=C2C(=O)CC(C)(C)C3)cc1 (stereo not given)	33.2%	-39.6%	-19.34%	-24.63%	42.7%	29.7%	48.6 mg/kg	-21.82%	-17.9%
